The values below come from ChEMBL document CHEMBL3272314, “Sturcture-activity relationship of daunorubicin and its peptide derivatives” (J Med Chem, 1976).

Series [1] in a line: Dissociation constant, pKa of the compound. Type of series: physicochemical.
Series [2] concerns the target Bacterial DNA-directed RNA polymerase (Bacteria) (UniProt P0A8V2+P0A7Z4+P0A8T7+P0A800). As to the kind of experiment: Inhibition of Escherichia coli DNA-dependent RNA polymerase assessed as [3H]UMP incorporation into RNA using calf thymus DNA at 0.12 mM by liquid scintillation counting. Type of series: protein-complex assay. Summed up:
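E. coli RNA polymerase purified through a high-salt glycerol gradient step, 87 units/ml. Mix: 56 mM Tris-HCl pH 7.8, 1.6 mM MnCl2, 150 mM KCl, 1.6 mM β-mercaptoethanol, 0.6 mM each GTP/ATP/CTP, 0.15 mM [5-3H]-UTP, 0.12 mM P/l calf thymus DNA, drug at 0.12 mM. Started with enzyme at 37°C and sampled over time. TCA-insoluble RNA collected on filters and scintillation counted.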

In the next series the test system is P388. Nature of the series: Antitumor activity against mouse P388 cells allografted in mouse assessed as tumor growth inhibition at 0.25 to 10 mg/kg. In kind it is functional, organism-based. Summed up: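 Screened by the NCI Drug Research and Development Branch against P388 lymphocytic leukemia in mice. Dosing was daily at 0.25-10.0 mg/kg, given by peritoneal injection in water.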

Series [3] in a line: Retardation factor of the compound in 10% methanol-chloroform by TLC. In kind it is physicochemical.
Series [4] is described as follows: Dissociation constant, pKa of the compound in 20% EtOH/H2O. Type of series: physicochemical.
The nature of series [5]: Solubility of the compound in H2O at pH >7. Type of series: physicochemical.
Series [6] concerns Salmonidae. Nature of the series: Binding affinity to salmon sperm DNA assessed as first order dissociation rate at pH 6.2 by stop-flow technique in presence of 5 mM Na+ ionic strength. Summed up: (§1)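 Salmon sperm DNA–drug complex preformed without SDS at 6 μM drug and 0.36 mM DNA P/l. Dissociation was started by mixing with 0.2% SDS and followed at 480 nm by stop-flow at 15°C. Buffers were 10 mM MES at pH 6.2 and 1 mM PIPES at pH 7.8, with Na+ set by NaCl. First-order k (sec⁻¹) was taken from rate plots over ≥2.5 half-lives.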

The subject of series [7] is Salmonidae. As to the kind of experiment: Binding affinity to salmon sperm DNA assessed as first order dissociation rate at pH 6.2 by stop-flow technique in presence of 21 mM Na+ ionic strength. Summed up: as §1
Series [8] has as its system Salmonidae. Nature of the series: Binding affinity to salmon sperm DNA assessed as first order dissociation rate at pH 7.8 by stop-flow technique in presence of 1 mM Na+ ionic strength. An outline of the steps: as §1
Series [9] relates to Salmonidae. Nature of the series: Binding affinity to salmon sperm DNA assessed as first order dissociation rate at pH 7.8 by stop-flow technique in presence of 21 mM Na+ ionic strength. An outline of the steps:
as §1

Series [10] has as its system Salmonidae. As to the kind of experiment: Binding affinity to salmon sperm DNA assessed as first order dissociation rate at pH 7.8 by stop-flow technique in presence of 201 mM Na+ ionic strength. An outline of the steps:
as §1

Active and inactive are the calls of the source. The rule behind the calls is not given here.

Bacterial DNA-directed RNA polymerase (Bacteria), sequence (P0A7Z4 whole entry partner): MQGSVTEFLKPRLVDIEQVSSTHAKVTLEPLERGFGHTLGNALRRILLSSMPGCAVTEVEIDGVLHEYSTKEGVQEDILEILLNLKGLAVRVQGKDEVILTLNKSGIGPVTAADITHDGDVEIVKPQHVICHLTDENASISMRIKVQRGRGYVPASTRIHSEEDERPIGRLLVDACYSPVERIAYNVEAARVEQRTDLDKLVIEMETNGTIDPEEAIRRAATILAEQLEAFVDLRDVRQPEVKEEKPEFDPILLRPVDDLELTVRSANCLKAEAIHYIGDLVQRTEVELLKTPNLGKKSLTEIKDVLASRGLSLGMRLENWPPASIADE
Bacterial DNA-directed RNA polymerase (Bacteria), sequence (P0A800 2-91 partner limits assumed): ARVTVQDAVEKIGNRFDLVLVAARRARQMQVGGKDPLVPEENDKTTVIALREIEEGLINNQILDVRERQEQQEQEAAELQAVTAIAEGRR
Bacterial DNA-directed RNA polymerase (Bacteria), sequence (P0A8T7 whole entry partner): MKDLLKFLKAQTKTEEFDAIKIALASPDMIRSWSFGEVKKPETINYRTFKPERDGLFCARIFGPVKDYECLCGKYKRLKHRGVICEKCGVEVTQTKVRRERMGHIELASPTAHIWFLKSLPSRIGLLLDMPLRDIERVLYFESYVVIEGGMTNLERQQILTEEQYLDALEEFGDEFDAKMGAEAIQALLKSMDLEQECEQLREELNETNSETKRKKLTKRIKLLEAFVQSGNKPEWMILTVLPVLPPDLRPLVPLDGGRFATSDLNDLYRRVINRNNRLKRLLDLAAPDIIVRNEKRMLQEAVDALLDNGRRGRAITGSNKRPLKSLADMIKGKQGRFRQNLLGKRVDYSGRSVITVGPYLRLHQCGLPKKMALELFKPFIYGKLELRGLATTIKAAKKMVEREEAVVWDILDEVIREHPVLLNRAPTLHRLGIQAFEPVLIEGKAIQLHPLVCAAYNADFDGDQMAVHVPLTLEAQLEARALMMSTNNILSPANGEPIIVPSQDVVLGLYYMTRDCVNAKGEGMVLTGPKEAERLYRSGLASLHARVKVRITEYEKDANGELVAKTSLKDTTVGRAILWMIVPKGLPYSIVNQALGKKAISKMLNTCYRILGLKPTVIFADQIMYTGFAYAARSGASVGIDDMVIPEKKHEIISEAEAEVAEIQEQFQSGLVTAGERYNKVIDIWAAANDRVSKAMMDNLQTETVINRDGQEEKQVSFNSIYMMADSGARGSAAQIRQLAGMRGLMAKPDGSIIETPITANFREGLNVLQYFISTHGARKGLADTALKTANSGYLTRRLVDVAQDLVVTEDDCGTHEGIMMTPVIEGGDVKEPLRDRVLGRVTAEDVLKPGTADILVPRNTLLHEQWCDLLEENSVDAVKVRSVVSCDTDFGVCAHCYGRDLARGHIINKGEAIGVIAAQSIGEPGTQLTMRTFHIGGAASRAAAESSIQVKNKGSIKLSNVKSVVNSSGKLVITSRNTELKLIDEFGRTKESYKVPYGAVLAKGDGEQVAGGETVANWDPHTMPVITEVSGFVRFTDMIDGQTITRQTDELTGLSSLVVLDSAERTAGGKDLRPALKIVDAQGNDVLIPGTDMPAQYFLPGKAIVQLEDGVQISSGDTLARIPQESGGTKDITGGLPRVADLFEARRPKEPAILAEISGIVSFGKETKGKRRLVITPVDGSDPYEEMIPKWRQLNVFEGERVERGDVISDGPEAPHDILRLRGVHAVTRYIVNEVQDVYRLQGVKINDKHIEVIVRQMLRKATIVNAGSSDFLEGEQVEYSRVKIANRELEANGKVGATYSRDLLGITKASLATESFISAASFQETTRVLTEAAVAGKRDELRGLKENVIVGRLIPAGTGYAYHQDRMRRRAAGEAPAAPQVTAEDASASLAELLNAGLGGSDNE
Bacterial DNA-directed RNA polymerase (Bacteria), sequence (P0A8V2 whole entry): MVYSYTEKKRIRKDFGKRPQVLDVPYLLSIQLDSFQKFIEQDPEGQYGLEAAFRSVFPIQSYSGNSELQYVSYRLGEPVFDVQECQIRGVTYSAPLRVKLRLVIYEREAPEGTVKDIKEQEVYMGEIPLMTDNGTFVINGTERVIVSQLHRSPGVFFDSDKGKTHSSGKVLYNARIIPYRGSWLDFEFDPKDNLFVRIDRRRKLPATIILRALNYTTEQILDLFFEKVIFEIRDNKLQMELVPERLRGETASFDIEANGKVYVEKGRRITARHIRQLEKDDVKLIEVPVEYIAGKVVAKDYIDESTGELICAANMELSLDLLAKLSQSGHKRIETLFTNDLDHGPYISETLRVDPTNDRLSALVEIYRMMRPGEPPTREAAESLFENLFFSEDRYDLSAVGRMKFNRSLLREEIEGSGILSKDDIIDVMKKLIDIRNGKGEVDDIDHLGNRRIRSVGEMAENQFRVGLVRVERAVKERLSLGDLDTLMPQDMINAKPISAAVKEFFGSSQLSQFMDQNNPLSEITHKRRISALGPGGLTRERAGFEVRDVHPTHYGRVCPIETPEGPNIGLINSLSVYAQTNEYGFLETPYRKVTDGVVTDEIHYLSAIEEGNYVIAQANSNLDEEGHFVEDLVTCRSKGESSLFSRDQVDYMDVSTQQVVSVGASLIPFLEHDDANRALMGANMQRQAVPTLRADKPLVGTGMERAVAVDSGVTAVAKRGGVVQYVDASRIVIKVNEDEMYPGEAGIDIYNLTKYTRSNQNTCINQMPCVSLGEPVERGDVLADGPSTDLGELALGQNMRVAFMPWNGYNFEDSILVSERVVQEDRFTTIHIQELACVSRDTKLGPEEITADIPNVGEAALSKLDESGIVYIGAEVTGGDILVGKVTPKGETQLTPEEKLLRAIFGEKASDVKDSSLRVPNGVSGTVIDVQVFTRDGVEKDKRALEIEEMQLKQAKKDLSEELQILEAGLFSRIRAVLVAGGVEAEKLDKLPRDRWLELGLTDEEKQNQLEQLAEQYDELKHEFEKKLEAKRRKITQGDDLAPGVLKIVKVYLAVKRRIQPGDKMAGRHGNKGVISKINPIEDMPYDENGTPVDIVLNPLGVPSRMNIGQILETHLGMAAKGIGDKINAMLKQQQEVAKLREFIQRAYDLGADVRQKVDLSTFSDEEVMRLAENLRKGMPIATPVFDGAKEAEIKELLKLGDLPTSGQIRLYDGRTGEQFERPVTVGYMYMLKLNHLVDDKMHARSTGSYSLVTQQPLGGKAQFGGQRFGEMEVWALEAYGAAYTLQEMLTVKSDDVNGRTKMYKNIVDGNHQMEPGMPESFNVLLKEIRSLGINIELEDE

By pKa is commonly meant the pH at which an ionisable group is half protonated. Regarding `COc1cccc2c1C(=O)c1c(O)c3c(c(O)c1C2=O)C[C@@](O)(C(C)=O)C[C@@H]3O[C@H]1C[C@H](NC(=O)CNC(=O)CN(C)C)[C@H](O)[C@H](C)O1`, the pKa in series [1] was determined as 7.39. In series [2], the inhibition result was “Active”. The TGI entry in the series on P388 was “Active”.

Turning to `COc1cccc2c1C(=O)c1c(O)c3c(c(O)c1C2=O)C[C@@](O)(C(C)=O)C[C@@H]3O[C@H]1C[C@H](NC(=O)CN(C)C)[C@H](O)[C@H](C)O1`, in series [1], the pKa turned out to be 7.35. Moreover, the inhibition result in series [2] was “Active”. In the series with P388, the TGI result is “Active”. In series [3], the Rf stood at 0.68.

On to `CCCN(CCC)CC(=O)N[C@H]1C[C@H](O[C@H]2C[C@](O)(C(C)=O)Cc3c(O)c4c(c(O)c32)C(=O)c2c(OC)cccc2C4=O)O[C@@H](C)[C@H]1O`, for which the pKa in series [4] turned out to be 7.2. The solubility result in [5] is “Insoluble”. Further, the TGI result in the series with P388 was “inactive”.

The compound `COc1cccc2c1C(=O)c1c(O)c3c(c(O)c1C2=O)C[C@@](O)(C(C)=O)C[C@@H]3O[C@H]1C[C@H](N)[C@H](O)[C@H](C)O1.Cl` [DAUNORUBICIN HYDROCHLORIDE] came in with a pKa in series [1] of 8.99. The inhibition result in series [2] was “Active”. In addition, the K worked out at 0.98 s⁻¹ in the series on Salmonidae [6]; 0.98 s⁻¹ in the series on Salmonidae [7]; 1.37 s⁻¹ with Salmonidae [8]; 1.57 s⁻¹ in the series with Salmonidae [9]; 2.88 s⁻¹ in the series with Salmonidae [10]. The TGI entry in the series with P388 is “Active”. This compound also came in with a Rf in [3] of 0.17.
